Hits are enriched below; roughly 1.4% of the tested compounds scored in any of these assays.
thrombin 1536: thrombin (human) inhibition. P00734. alpha-thrombin, Boc-VPR-AMC fluorogenic substrate cleavage. inhibition, % at 5 µM. hit rate 0.26% among 220,000. AID 1046;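 active = inhibition at or above 40%; inactive = inhibition below 40%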;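 also: 0% = enzyme with no compound and 100% = wells without enzyme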
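Material: human alpha-thrombin protein; Also added: Boc-VPR-AMC substrate, 15 µM final; Timing: enzyme reaction carried out at room temperature; Signal: fluorescence, ex 355 nm, em 460 nm; Measure: % inhibition of thrombin; Controls: enzyme without compound as high, wells lacking enzyme as low.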
FXIa inh: blocks human coagulation factor XIa protease activity; P03951; purified FXIa, Boc-Glu-Ala-Arg-AMC fluorogenic substrate; inhibition, % at 5 µM; hit rate 0.14% among 220,000;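 active = inhibition of at least 40%; inactive = inhibition below 40%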;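 also: fluorescence of freed AMC excited at 355 nm; 0% = enzyme without compound and 100% = no enzyme blank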
Target sequence (P03951 19-387 limits assumed): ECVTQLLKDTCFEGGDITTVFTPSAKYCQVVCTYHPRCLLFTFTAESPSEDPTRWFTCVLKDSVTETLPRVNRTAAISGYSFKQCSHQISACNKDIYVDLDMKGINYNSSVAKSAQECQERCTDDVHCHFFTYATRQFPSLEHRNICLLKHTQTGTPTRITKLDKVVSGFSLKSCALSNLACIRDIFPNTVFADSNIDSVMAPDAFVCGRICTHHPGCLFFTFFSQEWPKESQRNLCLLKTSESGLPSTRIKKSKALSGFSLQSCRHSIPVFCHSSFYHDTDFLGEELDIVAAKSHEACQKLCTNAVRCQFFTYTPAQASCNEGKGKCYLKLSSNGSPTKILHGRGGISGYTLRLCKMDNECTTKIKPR
Target sequence (P03951 388-625 limits assumed): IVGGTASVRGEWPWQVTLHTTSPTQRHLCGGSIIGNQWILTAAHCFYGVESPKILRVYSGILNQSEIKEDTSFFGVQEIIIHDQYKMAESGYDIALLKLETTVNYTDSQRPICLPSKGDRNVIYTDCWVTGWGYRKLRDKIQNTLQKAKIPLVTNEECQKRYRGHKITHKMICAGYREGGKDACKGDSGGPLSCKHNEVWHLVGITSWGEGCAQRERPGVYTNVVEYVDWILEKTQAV
KLK5 inh: blocks human kallikrein 5 protease activity. Q9Y337. recombinant hK5, fluorogenic AMC substrate cleavage. hit rate 0.59% among 210,000. inhibition, % at 5 µM;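 active = inhibition of 40% or more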;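 also: 0% = enzyme controls without compound and 100% = no-enzyme blanks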
FXIIa inh: inhibitors of human coagulation factor XIIa; hit rate 0.3% among 220,000; purified FXIIa, Boc-QGR-AMC fluorogenic substrate, 2 h; P00748; inhibition, % at 5 µM; in the data active = inhibition above about 40%;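 also: 0% = enzyme with no compound and 100% = blank without enzyme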
Calpain2 inh: calpain II (pig) inhibition | inhibition, % at 16 µM | AID 1236 | hit rate 0.37% among 220,000 | purified calpain II, fluorogenic peptide substrate, 30 min;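 active = inhibition above about 50%, limit read from the data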
Starred values were filed as active, the others as inactive; i = inactive; · = no result shown.

SMILES | thrombin 1536 | FXIa inh | KLK5 inh | FXIIa inh | Calpain2 inh
C/C(N)=C(/C#N)C(=O)CSc1nc2cc(Cl)ccc2s1 | 41* | -12 | -23 | 3 | -164
CCN1C(=O)/C(=C/N(C(C)=O)c2ccccc2)N(c2ccccc2)C1=S | 76* | 9 | 50* | 22 | 2
CCNc1ccc(C(=O)NN=C2CCCC2)cc1[N+](=O)[O-] | 11 | 3 | 6 | 12 | -55
CN(C)c1ccc(/C=C/c2ccc3ccccc3[n+]2C)cc1 | -6 | -2 | 0 | 8 | 57*
CC(C)(C)c1ccc(OCc2nnc(SCC(N)=O)n2N)cc1 | 1 | -3 | 16 | 9 | -8
CCOC(=O)N1CCN(C(=O)c2ccccc2N(C)S(C)(=O)=O)CC1 | 55* | -5 | -14 | -4 | 26
Cc1cc(=O)oc2cc(OC(=O)CCN3C(=O)c4ccccc4C3=O)ccc12 | 8 | -14 | -25 | 63* | -485
CCCC(=O)NC(=S)Nc1ccc(Cl)cn1 | 16 | 1 | 112* | 17 | 17
COc1ccccc1C/C(N)=N/OC(=O)c1ccco1 | -8 | -2 | 1 | 9 | -35
O=C1N=C(N2CCOCC2)S/C1=C/c1cc2c(cc1[N+](=O)[O-])OCO2 | 3 | 4 | 2 | 10 | -12
Brc1ccc(C2=Nn3c(nnc3-c3n[nH]c4c3CCC4)SC2)cc1 | 20 | 7 | -5 | 11 | -18
CC(=O)c1c(N2CCN(c3ccccc3)CC2)nc(=S)n(-c2ccccc2)c1C | 3 | 3 | -2 | 12 | -16
O=C(NCc1ccncc1)C(=O)C1C(=O)Nc2ccccc21 (stereo unspecified) | -13 | -1 | 0 | 6 | -15
CSC(=NC#N)N1CCN(c2ccccc2)CC1 | -5 | -9 | -9 | 8 | -11
COc1ccc(C2C(C(C)=O)=C(O)C(=O)N2c2nc3ccccc3s2)cc1OC (stereo unspecified) | 6 | -2 | -5 | 5 | -25
Nc1nonc1C(=O)NCCNCc1cc(Br)ccc1OCc1ccccc1F | -14 | 0 | -21 | 2 | 75*
Cc1nc(S/C(=C/c2ccc(OCc3ccc(C(=O)O)cc3)cc2)C(=O)O)n[nH]1 | 2 | 3 | -2 | 4 | 22
Cc1ccc2nc(Cl)c(/C=N/n3c(C)nnc3C)cc2c1 | -7 | -4 | -5 | 7 | -20
N#Cc1c(NC(=O)c2ccccc2)sc2c1CCC2 | -3 | -3 | -21 | 3 | -45
O=C(NCc1ccccc1)c1nc(-c2cccs2)no1 | 44* | 27 | 12 | 26 | 18
CCCC(=O)Nc1ccc(Cl)c(NC(=S)NC(=O)c2cc3ccccc3o2)c1 | 5 | 8 | -19 | 8 | 52*
Cc1[nH]c2ccccc2c1C(=O)COC(=O)Cn1c(C)nc2ccccc21 | 20 | 39 | 52* | 32 | 15
COc1ccc(/C=C/C(=O)NC2CCCCCCC2)cc1S(=O)(=O)N1CCOCC1 | -10 | -9 | -9 | 16 | 0
Cc1nnc(NC(=O)c2c(F)cccc2F)s1 | -3 | 6 | -7 | 21 | -42
COc1ccc(N(C(=O)Cn2nnc(-c3ccccc3F)n2)C(C(=O)NCC2CCCO2)c2ccc(Cl)cc2)cc1 (stereo unspecified) | -8 | -3 | -1 | 4 | 67*
SMILES | thrombin 1536 | FXIa inh | KLK5 inh | FXIIa inh | Calpain2 inh
C/C(=N\OC(=O)C1CC1)C1CC1c1ccc(F)cc1 (stereo unspecified) | 31 | 33 | 52* | 33 | 19
COc1cc(N/C=C(\C(C)=O)c2ccccc2)cc(OC)c1 | 8 | -7 | -17 | 3 | 65*
CCCn1cnc2c(=S)nc(N)[nH]c21 | -4 | 6 | 0 | 11 | 10
O=[N+]([O-])c1ccc(NCc2ccccc2)nc1 | 21 | 11 | 8 | 23 | 52*
Cc1ccc2nc(NC(=O)C3CCCN(S(=O)(=O)c4cccc5nsnc45)C3)sc2c1 (stereo unspecified) | 15 | 17 | 31 | 45* | -267
CCOC(=O)c1oc2ccccc2c1NC(=O)c1ccccc1OC | -12 | 1 | 60* | 17 | -31
Cc1noc(C)c1COC(=O)C(c1ccccc1)c1ccccc1 | -5 | -1 | -4 | 10 | 58*
COCC(=O)Nc1nc(-c2ccccc2)ns1 | 19 | -11 | 58* | 24 | 27
COc1ccc(OC)c(NC(=O)COC(=O)CSc2ccc(Cl)cc2)c1 | 3 | 12 | -3 | 14 | 90*
O=c1cc(CO)occ1OCc1cccc(F)c1 | 5 | -7 | 40* | 9 | -6
COc1ccc(OC)c(CN2CCN(C(=O)c3cccc4ccccc34)CC2)c1 | 4 | -1 | 44* | 17 | -1
O=C(COc1ccc([N+](=O)[O-])cc1)NC(C(=O)O)C(O)c1cccc([N+](=O)[O-])c1 (stereo unspecified) | 3 | 6 | 22 | 10 | -20
NC(=O)C1CCN(Cc2nc3cc(C(F)(F)F)ccc3c(=O)[nH]2)CC1 | -3 | -4 | -2 | 4 | 3
NC(N)=N/N=C/c1cccc([N+](=O)[O-])c1O | -1 | 12 | -3 | 7 | 24
CC(=O)NNC(=S)NC(=O)c1ccccc1 | 43* | 21 | 8 | 42* | 31
O=C1NC(=Nc2cccc(O)c2)S/C1=C\c1cccnc1 | 23 | 29 | 66* | 19 | 16
CC(C)N=Cc1c(O)[nH]c2ccccc12 | 4 | 14 | -15 | 46* | 18
N#CC1=C(N)NC(SCc2ccc(Cl)cc2)=C(C#N)C12CCCCC2 | -4 | -7 | 25 | 1 | 64*
COC(=O)c1scc(C)c1NC(=O)CC1NCCNC1=O (stereo unspecified) | -3 | -1 | -3 | 3 | -14
CCOc1ccc2nc(COC(=O)c3ccncc3)c(C(=O)c3ccccc3)[n+]([O-])c2c1 | -7 | 3 | 0 | 1 | 13
CCN1CCc2c(OCC(=O)N3CCCCC3)cccc2C1=O | 1 | -2 | -8 | 5 | 22
CC1CCc2c(sc(NC(=O)COC(=O)C3CCCO3)c2C#N)C1 (stereo unspecified) | 45* | 26 | 24 | 24 | 22
CN(C)C(=O)c1ccc(NC(=O)COc2ccc([N+](=O)[O-])cc2)cc1 | -1 | -13 | 6 | 6 | -19
Cc1ccc(Cl)cc1N1CCN(C(=O)COc2ccc(S(=O)(=O)NC(C)C)cc2)CC1 | 20 | 17 | 46* | 22 | -12
NC(=O)COc1c(-c2ccccc2)oc2ccccc2c1=O | 3 | 8 | 46* | 16 | 5
Cc1cc(C)cc(C(=O)N2CCN(c3ccccn3)CC2)c1 | -15 | -5 | -1 | 3 | -20
Cc1nc(N2CCN(c3ccccc3)CC2)nc2c1C(=O)CC(C)C2 (stereo unspecified) | -7 | -6 | 0 | -9 | 72*
Cc1ccc(-c2noc(CN(C(=O)CCN3C(=O)c4ccccc4C3=O)C(C)C)n2)cc1 | 2 | 2 | -7 | 13 | 40

Source: PubChem (several laboratories)
